Experimental data gathered from unrelated publications.
Transmembrane protease serine 6: Transmembrane protease serine 6 (Homo sapiens, UniProt Q8IU80)
SRPK3: SRSF protein kinase 3 (SRPK3, Homo sapiens, UniProt Q9UPE1)
NPY1R: Neuropeptide Y receptor type 1 (NPY1R, Homo sapiens, UniProt P25929)

SMILES | target | test | conditions | inhibition
C[C@@H]1CCCN1CCCCOc1ccc2occc(=O)c2c1 | Transmembrane protease serine 6 | enzyme activity, inhibitor, fluorescence | 10 µM | 10%
COc1cc(Nc2ncc(F)c(Nc3ccc4c(n3)NC(=O)C(C)(C)O4)n2)cc(OC)c1OC | Serine/threonine-protein kinase TAO1 (TAOK1, Homo sapiens, UniProt Q7L7X3) | binding | 10 µM | 92%
CC(C)C[C@H](NC(=O)[C@H](Cc1ccccc1)NC(=O)c1cnccn1)B(O)O | Neutrophil elastase (ELANE, Homo sapiens, UniProt P08246) | enzyme activity, inhibitor | 33 µM | 36.1%
Cn1cc(-c2cc(F)cc(N3CCn4c(cc5c4CCCC5)C3=O)c2CO)cc(Nc2ccc(N3CCN(C4COC4)CC3)cn2)c1=O | SRPK3 | enzyme activity, inhibitor | 0.1 µM | 15%
C#Cc1n[nH]c2c(-c3cn(C(C)c4ccccn4)c(=O)[nH]c3=O)cc(F)cc12 (stereo not drawn) | Serine/threonine-protein kinase mTOR (MTOR, Homo sapiens, UniProt P42345) | enzyme activity, inhibitor | 1 µM | -1.6%
COc1ccc(S(=O)(=O)N2CCCCC2)cc1C | NPY1R | ligand displacement, radioligand | 10 µM | < 30%
C#Cc1n[nH]c2c(-c3cn([C@@H](C)c4ccccc4)c(=O)[nH]c3=O)cc(F)cc12 | Epidermal growth factor receptor (EGFR, Homo sapiens, UniProt P00533) | enzyme activity, inhibitor | 0.1 µM | 0.9%
c1ccc(C(NCCNC(c2ccccc2)c2ccccc2)c2ccccc2)cc1 | Type-1 angiotensin II receptor (AGTR1, Homo sapiens, UniProt P30556) | cell-free assay | 10 µM | 40%
O=C(Nc1cccnn1)N1CCN([C@@H]2CCOc3cc(C(F)(F)F)ccc32)CC1 | Melanocortin receptor 3 (MC3R, Homo sapiens, UniProt P41968) | cell-free assay | 20 µM | 13%
CCN(CC)CCCC[C@H](NC(=O)[C@H](CC(C)C)NC(=O)[C@H](C)NC(=O)[C@H](Cc1ccccc1)NC(=O)c1ccc(C(C)(C)C)cc1)C(=O)N[C@@H](CO)C(=O)OC | NPY1R | ligand displacement, radioligand | 10 µM | -20%
CC(C)CC(CC(=O)NO)N=[N+]=[N-] (stereo not drawn) | Endoplasmic reticulum aminopeptidase 2 (ERAP2, Homo sapiens, UniProt Q6P179) | enzyme activity, inhibitor, fluorescence | 300 µM | 21%
CN1CCN(CCCOc2ccc3occc(=O)c3c2)CC1 | Transmembrane protease serine 6 | enzyme activity, inhibitor, fluorescence | 10 µM | 5%
COCCN(CCOC)C(=O)[C@@]12C[C@@H]1[C@@H](n1cnc3c(NC(C4CC4)C4CC4)nc(Cl)nc31)[C@H](O)[C@@H]2O | Adenosine receptor A3 (ADORA3, Homo sapiens, UniProt P0DMS8) | ligand displacement, radioligand | 10 µM | 30%
Cn1cc(-c2cccc(N3CCc4c(sc5c4CC(C)(C)C5)C3=O)c2CO)cc(Nc2ccncn2)c1=O | SRPK3 | enzyme activity, inhibitor | 1 µM | 9%
CN(CCN1CCC(OC(=O)Nc2ccccc2-c2ccccc2)CC1)C(=O)c1ccc(CN2CCC(C(N)=O)CC2)cc1 | Vasopressin V2 receptor (AVPR2, Homo sapiens, UniProt P30518) | ligand displacement, radioligand | 1 µM | -7%
